The record followed here is ChEMBL document CHEMBL4138260, “Novel Naphthalimide Aminothiazoles as Potential Multitargeting Antimicrobial Agents” (ACS Med Chem Lett, 2017).

A word on the MIC: it is the least concentration at which growth counts as inhibited. Higher therefore signals weaker potency.

Values after ≈ are worked out from the molar mass of the structure shown. Active and inactive are the calls of the source. No cut-off for these calls is given here.

The subject of data set [1] is Escherichia coli. The data set can be described thus: Antimicrobial activity against Escherichia coli ATCC 25922 after 24 hrs by two fold serial dilution method. Conditions: for MIC: ATCC 25922, 24 h. It is filed as functional. The essentials:
(§1)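 MICs by CLSI-recommended two-fold serial broth dilution against the listed bacterial strains.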

Data set [2] has as its system Staphylococcus aureus. The data set can be described thus: Antimicrobial activity against methicillin-resistant Staphylococcus aureus after 24 hrs by two fold serial dilution method. Type of data set: functional. An outline of the steps: as §1
The subject of data set [3] is Staphylococcus aureus. The data set can be described thus: Antimicrobial activity against Staphylococcus aureus ATCC 25923 after 24 hrs by two fold serial dilution method. It is filed as functional. The essentials: as §1
Data set [4] deals with Staphylococcus aureus. The data set can be described thus: Antimicrobial activity against Staphylococcus aureus ATCC 29213 after 24 hrs by two fold serial dilution method. It is filed as functional. An outline of the steps: as §1
Data set [5] has as its system Acinetobacter baumannii. The data set can be described thus: Antimicrobial activity against Acinetobacter baumannii after 24 hrs by two fold serial dilution method. It is filed as functional. The essentials:
(§2)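 MIC determined in vitro by two-fold serial dilution, following the procedure recommended by the Clinical and Laboratory Standards Institute (CLSI).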

Data set [6] has as its system Staphylococcus aureus. The data set can be described thus: Antimicrobial activity against Staphylococcus aureus after 24 hrs by two fold serial dilution method. It is filed as functional, organism-based. The essentials: as §2
The subject of data set [7] is Enterococcus faecalis. The experiment in a line: Antimicrobial activity against Enterococcus faecalis after 24 hrs by two fold serial dilution method. It is filed as functional, organism-based. The essentials:
as §2

Data set [8] concerns Pseudomonas aeruginosa. The experiment in a line: Antimicrobial activity against Pseudomonas aeruginosa after 24 hrs by two fold serial dilution method. It is filed as functional. An outline of the steps: as §1
In data set [9] the test system is Escherichia coli. The experiment in a line: Antimicrobial activity against Escherichia coli after 24 hrs by two fold serial dilution method. It is filed as functional. An outline of the steps: as §1
The test system of data set [10] is Klebsiella pneumoniae. The data set can be described thus: Antimicrobial activity against Klebsiella pneumoniae after 24 hrs by two fold serial dilution method. It is filed as functional, organism-based. An outline of the steps: as §2
The test system of data set [11] is Pseudomonas aeruginosa. The data set can be described thus: Antimicrobial activity against Pseudomonas aeruginosa ATCC 27853 after 24 hrs by two fold serial dilution method. It is filed as functional. An outline of the steps: as §1
Data set [12] deals with Escherichia coli. The data set can be described thus: Potency index, ratio of norfloxacin MIC to compound MIC against Escherichia coli ATCC 25922. Type of data set: functional.
Data set [13] deals with Staphylococcus aureus. The experiment in a line: Bactericidal activity against methicillin-resistant Staphylococcus aureus assessed as log reduction in bacterial count at 4 times MIC measured up to 7 hrs by time kill assay. Type of data set: functional. An outline of the steps:
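Time-kill kinetics against MRSA with the compound at 4 × MIC. Viable bacteria were counted over time as log CFU/mL.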

For data set [14], the system named is Escherichia coli. The experiment in a line: Potency index, ratio of chloromycin MIC to compound MIC against Escherichia coli ATCC 25922. Type of data set: functional.
Data set [15] is described as follows: Cytotoxicity against […] RAW264.7 cells assessed as cell viability at 128 ug/ml after 24 hrs by MTT assay. It is filed as cell-based. The settings on record: read-out: Activity. An outline of the steps:
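Cytotoxicity in […] RAW 264.7 macrophages by MTT assay at concentrations up to 128 μg/mL. Read-out was percent cell viability.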
Background: Tetrazolium dyes change colour on reduction, which living cells bring about.

The test system of data set [16] is Escherichia coli. The data set can be described thus: Membrane permeabilization of Escherichia coli cytoplasmic membrane at 12 times MIC after 60 mins by propidium iodide staining based fluorescence assay. Type of data set: functional, organism-based. An outline of the steps: (§3)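 Cytoplasmic membrane permeabilization of MRSA or E. coli with propidium iodide. Fluorescence intensity of the compound/PI-treated bacterial mixtures was followed over time up to steady state, with two control groups run in parallel.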

The test system of data set [17] is Staphylococcus aureus. The experiment in a line: Membrane permeabilization of methicillin-resistant Staphylococcus aureus cytoplasmic membrane at 12 times MIC after 60 mins by propidium iodide staining based fluorescence assay. It is filed as functional, organism-based. The essentials:
as §3

For data set [18], the system named is DNA. The data set can be described thus: Induction of methicillin-resistant Staphylococcus aureus DNA intercalation assessed as compound-DNA complex formation incubated for 1 hr by UV-visible absorption spectroscopy. Type of data set: nucleic-acid assay.
Data set [19] has as its system Staphylococcus aureus. The experiment in a line: Antimicrobial activity against methicillin-resistant Staphylococcus aureus measured every 24 hrs post passages for 16 days. It is filed as functional, organism-based. The essentials: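 Resistance-development study in MRSA, with MIC re-measured over serial passages. Norfloxacin and chloromycin were run alongside as reference drugs.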

The target of data set [20] is Albumin (Homo sapiens, UniProt P02768). The data set can be described thus: Binding affinity to human serum albumin by UV-visible absorption spectroscopy. The settings on record: isolated protein. Type of data set: ADME.
Albumin, sequence (P02768 whole entry): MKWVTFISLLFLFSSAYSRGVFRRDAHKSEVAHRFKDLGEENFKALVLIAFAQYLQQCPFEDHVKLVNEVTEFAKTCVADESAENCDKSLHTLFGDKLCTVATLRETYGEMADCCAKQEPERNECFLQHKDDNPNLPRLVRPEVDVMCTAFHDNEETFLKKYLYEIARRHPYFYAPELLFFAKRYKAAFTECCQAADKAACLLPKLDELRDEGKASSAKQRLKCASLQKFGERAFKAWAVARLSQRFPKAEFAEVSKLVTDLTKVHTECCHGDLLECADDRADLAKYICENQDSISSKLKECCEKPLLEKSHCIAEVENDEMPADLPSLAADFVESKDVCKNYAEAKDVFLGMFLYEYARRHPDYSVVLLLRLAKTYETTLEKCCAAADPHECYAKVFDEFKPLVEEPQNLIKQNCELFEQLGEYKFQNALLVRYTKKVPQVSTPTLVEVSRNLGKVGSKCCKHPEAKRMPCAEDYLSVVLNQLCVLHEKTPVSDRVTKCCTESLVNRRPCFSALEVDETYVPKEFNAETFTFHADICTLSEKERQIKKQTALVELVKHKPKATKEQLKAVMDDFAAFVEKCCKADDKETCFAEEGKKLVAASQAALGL
Data set [21] has as its system Acinetobacter baumannii. The data set can be described thus: Potency index, ratio of chloromycin MIC to compound MIC against Acinetobacter baumannii. It is filed as functional.

Turning to `CCCCCCCCCCN1CCN(c2ccc3c4c(cccc24)C(=O)N(Nc2nccs2)C3=O)CC1`, the outcome in [1], in [2], in [3], in data set [4], in data set [5] and in data set [6] was inactive. Moreover, the result in [7], in data set [8], in data set [9], in data set [10] and in data set [11] was inactive.

In the case of `O=C1c2cccc3c(Br)ccc(c23)C(=O)N1Nc1nccs1`, the result in data set [1], in data set [2], in [3], in data set [4], in [5] and in data set [6] was Active. Besides, the outcome in data set [7], in [8], in [9], in data set [10] and in data set [11] was Active.

`CCCCCCCCCCCCN1CCN(c2ccc3c4c(cccc24)C(=O)N(Nc2nccs2)C3=O)CC1`: the result in data set [1], in data set [2], in data set [3], in data set [4], in data set [5] and in data set [6] was inactive. For the same compound, the result in data set [7], in [8], in data set [9], in [10] and in [11] was inactive.

On to `O=C1c2cccc3c(N4CCNCC4)ccc(c23)C(=O)N1Nc1nccs1`, for which the MIC in [1] is 4 to 16 µg/mL (≈ 10.5 to 42.2 µM); in [2], 4 µg/mL (≈ 10.5 µM); in data set [3] (ATCC 25923, 24 h), 4 µg/mL (≈ 10.5 µM); in data set [4] (ATCC 29213, 24 h) it was 2 µg/mL (≈ 5.27 µM); in data set [8], 4 to 16 µg/mL (≈ 10.5 to 42.2 µM); in data set [9], 4 to 16 µg/mL (≈ 10.5 to 42.2 µM). In addition, in [11] (ATCC 27853, 24 h), the MIC lay within 4 to 16 µg/mL (≈ 10.5 to 42.2 µM). Also, the Ratio in data set [12] is given as 2; in data set [14], 4. For the same compound, the figures for the Activity in [13] and in data set [20] were greater than 3 CFU/ml and “Active”, respectively. Moreover, the viability at 24 h, 128 ug/ml in data set [15] was 80.1%. For the same compound, the result in data set [16], in [17], in data set [18] and in data set [19] was Active. The outcome in [5] was inactive.

On to `CCn1cc(C(=O)O)c(=O)c2cc(F)c(N3CCNCC3)cc21` [NORFLOXACIN], for which the MIC in data set [1] and in data set [5] was 8 µg/mL (≈ 25.1 µM) in each case.

Regarding `CCCCCCCCCCCCCCCCN1CCN(c2ccc3c4c(cccc24)C(=O)N(Nc2nccs2)C3=O)CC1`, the result in data set [1], in data set [2], in [3], in [4], in [5] and in data set [6] was inactive. Besides, the result in data set [7], in [8], in [9], in data set [10] and in data set [11] was inactive.

Consider `O=C1c2cccc3c(N4CCOCC4)ccc(c23)C(=O)N1Nc1nccs1`, for which the MIC in data set [5] amounted to 8 µg/mL (≈ 21 µM). In addition, the Ratio in data set [21] stood at 2.
